The target in assay [1] is T1, Adenosine deaminase (Bos taurus, UniProt P56658).
T1 sequence (P56658 whole entry): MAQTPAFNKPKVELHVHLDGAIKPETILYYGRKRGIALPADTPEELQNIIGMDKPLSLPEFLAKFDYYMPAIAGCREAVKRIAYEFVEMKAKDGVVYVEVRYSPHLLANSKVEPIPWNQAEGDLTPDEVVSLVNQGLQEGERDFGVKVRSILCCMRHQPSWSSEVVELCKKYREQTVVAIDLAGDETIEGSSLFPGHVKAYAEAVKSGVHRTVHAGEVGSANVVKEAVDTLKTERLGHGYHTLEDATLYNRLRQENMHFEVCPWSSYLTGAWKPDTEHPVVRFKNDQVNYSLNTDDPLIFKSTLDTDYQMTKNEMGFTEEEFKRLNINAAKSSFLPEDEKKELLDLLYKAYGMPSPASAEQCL
The assay can be described thus: Inhibitor constant against adenosine deaminase in 0.05 M sodium phosphate buffer at pH 7.0 was determined after heating to 100 degrees celsius. Put shortly:
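Dialdehyde heated at 100 °C in aqueous phosphate buffer before testing. Adenosine deaminase (0.25 unit) added to buffered adenosine (30–70 μM, at least five levels) with dialdehyde (3–190 μM, two levels). Rate of absorbance change at 265 nm followed at 25 °C, 0.05 M sodium phosphate, pH 7.0. Ki from Lineweaver–Burk plots fitted by Wilkinson least squares.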

The target of assay [2] is T1, Adenosine deaminase. In words: Inhibitory constant against adenosine deaminase in 0.05 M sodium phosphate buffer at pH 7.0 was determined before heating.
Assay [3] deals with T1, Adenosine deaminase. In words: Inhibitor constant against adenosine deaminase in 0.05 M sodium phosphate buffer at pH 7.0, was determined after heating to 100 degrees celsius. Put shortly:
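Dialdehyde pre-heated as an aqueous phosphate-buffer solution at 100 °C (about 1 h). Adenosine deaminase (0.25 unit) added to buffered adenosine (30–70 μM) plus dialdehyde (3-190 μM) in 0.05 M sodium phosphate, pH 7.0, 25 °C. Absorbance change at 265 nm followed. At least five substrate and two inhibitor levels used. Ki from Lineweaver–Burk plots, least-squares lines.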

The target in assay [4] is T1, Adenosine deaminase. In words: Inhibitory constant against adenosine deaminase in 0.05 M sodium phosphate buffer at pH 7.0, was determined before heating.

One may read the Ki as a dissociation constant, usually derived from enzyme kinetics or from competition with a known ligand. A high value points to lower affinity. The compound `CC(O)[C@@H](C=O)OC(C=O)n1cnc2c(N)ncnc21` (single isomer, unassigned; 7) had a Ki at Adenosine deaminase [1] of 24 µM.

Turning to `CC(O)[C@H](C=O)O[C@@H](C=O)n1cnc2c(N)ncnc21` (stereo in doubt; 8), the inhibitory constant (Ki) on Adenosine deaminase [1] stood at 69 µM.

At Adenosine deaminase [1], `CC(O)[C@H](C=O)O[C@@H](C=O)n1cnc2c(N)ncnc21` (stereo in doubt; 9) had an inhibitory constant (Ki) of 38 µM.

Regarding `C[C@@H](C=O)O[C@@H](C=O)n1cnc2c(N)ncnc21` (stereo in doubt; 13), the Ki was 160 µM on Adenosine deaminase [2] and 100 µM at Adenosine deaminase [1].

On to `Nc1ncnc2c1ncn2[C@@H](C=O)O[C@@H](C=O)CO`, for which the results for the Ki on Adenosine deaminase [3] and on Adenosine deaminase [4] were 5 µM and 520 µM, respectively.

For the compound `C=C(C=O)OC(C=O)n1cnc2c(N)ncnc21` (centres undefined), the inhibitory constant (Ki) at Adenosine deaminase [2] is 4 µM.

Turning to `CC(O)[C@H](C=O)OC(C=O)n1cnc2c(N)ncnc21` (single isomer, unassigned), the Ki at Adenosine deaminase [1] came out at 21 µM.

For `CC(O)[C@@H](C=O)OC(C=O)n1cnc2c(N)ncnc21` (single isomer, unassigned; 10), the Ki at Adenosine deaminase [2] amounted to 150 µM; at Adenosine deaminase [1], 20 µM.

`Nc1ncnc2c1ncn2[C@H](C=O)O[C@@H](C=O)CO`: the Ki stood at 8 µM at Adenosine deaminase [1] and 310 µM on Adenosine deaminase [4].

With `Nc1ncnc2c1ncn2[C@@H](C=O)OCC=O`, the Ki was determined as 46 µM at Adenosine deaminase [2] and 30 µM at Adenosine deaminase [1].

As for `C[C@@H](C=O)O[C@@H](C=O)n1cnc2c(N)ncnc21` (stereo in doubt; 4), the Ki was found to be 28 µM at Adenosine deaminase [2] and 30 µM at Adenosine deaminase [1].

Regarding `Nc1ncnc2c1ncn2[C@H](C=O)OCC=O`, the Ki was 780 µM on Adenosine deaminase [2] and 800 µM on Adenosine deaminase [1].

These data come from ChEMBL document CHEMBL1121634, “Heat-induced formation of alpha,beta-unsaturated nucleoside dialdehydes and their activity with adenosine deaminase” (J Med Chem, 1980).
